Assay results published in article PMC6511231 (Cell reports, 2018).
Entries after “also recorded” stand apart in the source; their conditions may differ.

Legend:
LIN28ΔK102 = LIN28ΔK102 (Homo sapiens, UniProt Q9H9Z2, K102A); assay: Saturation transfer difference spectroscopy, K102A mutant; assay type: binding; settings: K102A mutation, compared with LIN28Δ
Method in brief: (§1)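 Protein was dialysed overnight into 20 mM Bis-Tris pH 6.0, 100 mM NaCl, 10% v/v glycerol-d8, 5 mM DTT and D2O. Test compound was dissolved in DMSO-d6. Samples held 100 μM compound and 5 μM protein in dialysis buffer. STD spectra were collected at 700 MHz, irradiating the macromolecule only at −2 ppm, with a 2 s transfer delay.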

preE-let-7f = assay: Saturation transfer difference spectroscopy, preE-let-7f; assay type: binding, human; settings: preE-let-7f alone
Solubility in solution = assay type: physicochemical; settings: water / solution
K562 leukemia cells = assay: qPCR of microRNA species in K562 cells; assay type: cell-based, human; settings: 100 μM, 48 hr
Method in brief: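 K562 leukaemia cells, or DKO+A mESCs (Lin28a/Lin28b double-knockout re-expressing wild-type LIN28A, in LIF/2i), were treated 48 hr with 100 μM test compound or vehicle. Total RNA was isolated with TRIzol and cDNA made with the miScript system. Mature and precursor microRNAs were quantified with specific primer assays relative to U6; n = 6 over two independent experiments.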

HeLaLIN28A = assay: let-7-sensitive dual luciferase reporter assay, HeLaLIN28A; assay type: cell-based, human; settings: LI71 50–100 μM, 48 hr
Method in brief: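 A HeLa clone stably expressing low-level FLAG-LIN28A plus the 8×let-7 Renilla/firefly dual-luciferase sensor was treated 48 hr with vehicle (DMSO) or test compound at the indicated concentrations. Dual luciferase activity was then assayed, with firefly as internal control. Runs used 3 or 5 biological replicates; Student's t test against vehicle.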

TUT4 = TUT4 (Mus musculus, UniProt B2RX14); assay: Uridylation assay without LIN28; assay type: biochemical
TUT4, sequence (B2RX14 230-1424): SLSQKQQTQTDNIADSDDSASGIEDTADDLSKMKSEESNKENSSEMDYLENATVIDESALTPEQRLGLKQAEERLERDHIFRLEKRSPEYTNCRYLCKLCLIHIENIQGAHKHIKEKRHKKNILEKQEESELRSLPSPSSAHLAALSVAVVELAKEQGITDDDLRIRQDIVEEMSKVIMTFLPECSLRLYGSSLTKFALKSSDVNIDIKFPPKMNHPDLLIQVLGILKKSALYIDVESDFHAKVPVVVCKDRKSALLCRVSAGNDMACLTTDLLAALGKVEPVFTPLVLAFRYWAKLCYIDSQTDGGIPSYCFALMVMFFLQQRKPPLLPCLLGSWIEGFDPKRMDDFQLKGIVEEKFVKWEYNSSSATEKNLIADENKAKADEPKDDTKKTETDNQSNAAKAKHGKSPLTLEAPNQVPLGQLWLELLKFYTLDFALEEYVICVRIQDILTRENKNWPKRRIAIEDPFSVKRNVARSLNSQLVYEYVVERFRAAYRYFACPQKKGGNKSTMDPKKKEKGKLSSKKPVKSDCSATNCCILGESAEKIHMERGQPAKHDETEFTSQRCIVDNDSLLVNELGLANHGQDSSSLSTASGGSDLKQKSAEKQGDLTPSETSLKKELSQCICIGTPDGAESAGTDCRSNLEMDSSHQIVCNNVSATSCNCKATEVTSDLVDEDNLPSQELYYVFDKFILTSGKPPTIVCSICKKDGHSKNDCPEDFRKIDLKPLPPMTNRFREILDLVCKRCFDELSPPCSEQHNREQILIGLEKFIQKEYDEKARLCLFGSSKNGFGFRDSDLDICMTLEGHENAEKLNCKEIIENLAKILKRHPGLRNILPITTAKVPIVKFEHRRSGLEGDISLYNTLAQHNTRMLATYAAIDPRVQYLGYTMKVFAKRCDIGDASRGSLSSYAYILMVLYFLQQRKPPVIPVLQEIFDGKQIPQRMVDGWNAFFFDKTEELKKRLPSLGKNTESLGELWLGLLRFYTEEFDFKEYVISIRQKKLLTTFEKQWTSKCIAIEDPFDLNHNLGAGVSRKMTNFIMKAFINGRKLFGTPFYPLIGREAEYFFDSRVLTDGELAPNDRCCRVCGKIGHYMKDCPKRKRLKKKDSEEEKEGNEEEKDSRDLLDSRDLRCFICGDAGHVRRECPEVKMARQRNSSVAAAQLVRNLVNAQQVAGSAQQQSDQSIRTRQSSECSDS

human LIN28Δ = human LIN28Δ (Homo sapiens, UniProt Q9H9Z2); assay: Saturation transfer difference spectroscopy, LIN28Δ; assay type: binding; settings: 100 μM compound, 5 μM LIN28
human LIN28Δ, sequence (Q9H9Z2 16-187, stated change not applied): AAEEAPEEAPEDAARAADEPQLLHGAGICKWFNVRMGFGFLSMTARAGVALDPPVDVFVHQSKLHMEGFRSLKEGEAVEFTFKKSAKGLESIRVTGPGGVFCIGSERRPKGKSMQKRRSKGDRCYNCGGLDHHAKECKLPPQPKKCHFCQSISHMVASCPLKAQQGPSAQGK
Method in brief: as §1

[1] = target: mouse LIN28Δ:preE-let-7d complex (Mus musculus, UniProt Q8K3Y3); assay: HSQC spectroscopy; assay type: binding; settings: 15N-labeled mouse LIN28Δ with unlabeled preE-let-7d
mouse LIN28Δ:preE-let-7d complex, sequence (Q8K3Y3 16-184, stated change not applied, one chain of several): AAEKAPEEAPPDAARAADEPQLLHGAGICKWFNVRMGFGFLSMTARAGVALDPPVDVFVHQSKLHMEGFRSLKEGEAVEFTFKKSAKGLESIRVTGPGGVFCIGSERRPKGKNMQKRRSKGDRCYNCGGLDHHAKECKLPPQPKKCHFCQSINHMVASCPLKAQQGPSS

[2] = target: CSD (residues 16–136) of LIN28 (Homo sapiens, UniProt Q9H9Z2); assay: Saturation transfer difference spectroscopy, CSD; assay type: binding; settings: CSD alone
CSD (residues 16–136) of LIN28, sequence (Q9H9Z2 16-136): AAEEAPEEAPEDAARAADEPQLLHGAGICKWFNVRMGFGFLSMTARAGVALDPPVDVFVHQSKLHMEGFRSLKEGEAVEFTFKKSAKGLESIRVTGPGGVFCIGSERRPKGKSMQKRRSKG
Method in brief: as §1

LIN28ΔK102, sequence (Q9H9Z2 16-187 K102A): as the sequence (Q9H9Z2 16-187, stated change not applied) above, with K87A counted along it

CCOc1cccc2c1N[C@@H](c1ccc(C(=O)O)cc1)[C@H]1CC=C[C@@H]21 [LI71]
Saturation transfer difference signal (LIN28ΔK102): increases the saturation transfer difference signal
Saturation transfer difference peaks (preE-let-7f): but not preE-let-7f
Solubility (Solubility in solution): better water solubility; also recorded: ample solubility in solution
let-7 precursor species (K562 leukemia cells): not correlated with increased levels of let-7 precursor species
miR-16 (non-LIN28-regulated microRNA) (K562 leukemia cells): small but significant effect
miR-93, miR-99a and miR-151 (non-LIN28-regulated microRNAs) (K562 leukemia cells): did not observe significant effects
Mature let-7 species (K562 leukemia cells; vs DMSO): significant increase in several let-7 species
Relative Renilla luciferase activity (HeLaLIN28A): significantly reduce the relative Renilla luciferase activity
Catalytic activity of TUT4 when LIN28 is not present (TUT4): does not abolish catalytic activity of TUT4
Saturation transfer difference peaks (human LIN28Δ): saturation transfer difference peaks of LI71 occur
HSQC peak intensity changes [1]: minor intensity reductions for a number of residues
Saturation transfer difference signals [2]: induces the LI71 saturation transfer difference signals
